SF1 activator: SF-1 (human) activation. Q13285. CHO-K1 Gal4-SF-1 LBD luciferase reporter; % increase over DMSO SF-1-specific signal. activation, % at 10 µM. actives 1.9% (n = 65,000);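 active means activation above the mean activation of all tested compounds plus 3 SD, cut at about 50% in these data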
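Material: Transient Gal4-SF-1 LBD reporter, CHO-K1 | Input: 4,000 cells/well | Dosing: One dose, 10 µM compound, 1% DMSO | Incubation: 20 h compound treatment, 37 °C | Detection: SteadyLite luciferase luminescence | Evaluation: Percent activation relative to DMSO median and mock-transfected background | Benchmarks: DMSO-treated SF-1-transfected cells as negative, DMSO-treated mock-transfected cells lacking SF-1 as background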
D1 allo mod: D1 dopamine receptor (human) allosteric modulation; HEK293 D1, CRE-luciferase, dopamine EC30 potentiation; actives deviate in either direction; actives 5.9% (n = 58,000); P21728; B-score at 10 µM;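 active means luminescence count or its row- and column-corrected plate score outside the 99.7% band of the plate's sample wells, on either side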
HEK293 NFkB inh: lowers PMA/ionomycin-induced NF-kB signal in HEK293 cells; HEK-293 NF-kB luciferase reporter, luminescence; inhibition, % at 3 µM; actives 0.21% (n = 62,000); AID 465;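 active means inhibition above the mean of all tested compounds plus 3 SD, cut at about 40% in these data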;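 further: 0% = stimulated DMSO wells and 100% = 10 µM reference inhibitor 5653914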
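Material: HEK-293 cells with stable firefly luciferase reporter driven by four HIV NF-kB elements / Also added: PMA plus ionomycin mix as NF-kB-activating stimulus / Compound dosing: 3 µM once, 0.30% DMSO / Times: 1 h pretreatment, 16 h stimulation, 37 °C / Signal: luminescence / Evaluation: per-plate % inhibition versus controls / Benchmarks: DMSO and 10 µM reference inhibitor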
JNK3 blocker: inhibitors of human JNK3 kinase. purified JNK3 kinase activity, HTS. actives 0.61% (n = 60,000). P53779. inhibition, % at 8 µM; in the data active means inhibition above about 17%;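 further: 0% = DMSO and 100% = reference inhibitor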
Target sequence (P53779 whole entry, looked up): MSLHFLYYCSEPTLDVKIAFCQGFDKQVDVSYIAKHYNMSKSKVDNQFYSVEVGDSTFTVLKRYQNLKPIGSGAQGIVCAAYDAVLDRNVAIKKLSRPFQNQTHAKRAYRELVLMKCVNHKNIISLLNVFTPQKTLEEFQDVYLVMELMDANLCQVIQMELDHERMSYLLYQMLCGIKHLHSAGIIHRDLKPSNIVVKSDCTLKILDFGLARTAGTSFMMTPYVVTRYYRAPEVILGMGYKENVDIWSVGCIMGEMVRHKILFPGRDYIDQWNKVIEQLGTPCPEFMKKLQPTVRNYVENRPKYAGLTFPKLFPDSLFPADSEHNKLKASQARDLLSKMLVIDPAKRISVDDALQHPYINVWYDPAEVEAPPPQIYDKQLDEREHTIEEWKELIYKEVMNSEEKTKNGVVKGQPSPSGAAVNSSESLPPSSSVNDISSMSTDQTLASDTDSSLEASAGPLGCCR
RORa activator: activates the human nuclear receptor RORA; activation, % at 10 µM; P35398; CHO-K1 Gal4-RORA LBD luciferase reporter, luminescence; percent increase over mock-subtracted basal signal; actives 1.5% (n = 65,000);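 active means activation above the mean of all tested compounds plus 3 SD, cut at about 49% in these data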;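 further: 0% = DMSO-treated RORA cells and 100% = added signal equal to DMSO minus mock-transfected cells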
D1 mod confirm: D1 receptor (human) allosteric modulation, confirmed | shares compounds with D1 allo mod | HEK293 D1 CRE-luciferase, dopamine EC30 potentiation; active compounds read high | luminescence at 10 µM | actives 88% (n = 2,200) | AID 642;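 active means luminescence in either of two replicates above the same-plate mean plus 3 SD of the low-dose dopamine control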
D1 ag no DA: secondary test of D1 modulators: activity without dopamine; shares compounds with D1 allo mod; HEK293 D1 CRE-luciferase, luminescence, no dopamine; active compounds read high; luminescence at 10 µM; actives 0.8% (n = 1,900); in the data active means luminescence above about 3900
Isoprot counter: counter-screen for D1 modulators: isoproterenol response in HEK293 cells; shares compounds with D1 allo mod; HEK293 D1 CRE-luciferase, isoproterenol EC30 counter-screen; calls only at 10 µM; actives 63% (n = 2,200); AID 647;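 active means luminescence in either replicate above plate mean of wells with a partly effective reference agonist dose plus 3 SD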;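 further: isoproterenol raises cAMP through native beta-adrenoceptor Gs so signal bypasses D1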
Numbers without * were called inactive; i = inactive; / = no result shown; + = active, no number. Shown are actives, neighbours in structure and some others; about 7.9% of the full set was active somewhere.

SMILES	SF1 activator	D1 allo mod	HEK293 NFkB inh	JNK3 blocker	RORa activator	D1 mod confirm	D1 ag no DA	Isoprot counter
COc1ccc(CNC(=O)c2cnn3c(C(F)F)cc(C)nc23)cc1OC	-5.0	3.9*	-3.1	24.3*	3.9	8268*	1472	+
C=Cn1ccnc1P(=S)(c1ccc2c(c1)c1ccccc1n2CC)c1nccn1C=C	17.2	-0.937	16.9	/	10.6	/	/	/
CCOC(=O)/C=C1\NC(C)(C)Cc2cc(OC)c(O)cc21	-7.3	3.96*	3.5	1.5	-6.3	8420*	1572	i
O=c1c2cccc3c2c(nn1CN1CCOCC1)-c1ccccc1-3	-4.4	5.3*	-1.4	5.1	-35.4	8092*	1824	+
Cc1cc(C)c2c(n1)sc1c(N3CCN(CCO)CC3)ncnc12	10.6	7.23*	6.6	9.8	28.1	11076*	1676	+
COc1cc(C(=O)Nc2ccc3c(c2)OCO3)ccc1-n1cnnn1	-0.3	-0.836	11.2	-3.9	-7.9	/	/	/
CCN(CC(=O)NC1CCCC1)S(=O)(=O)c1ccc(C)cc1	-20.1	-0.127	22.0	-8.3	-6.6	/	/	/
COCc1cc(C)nc2sc(C(=O)N3CCN(c4ccccc4)CC3)c(N)c12	-6.2	4.59*	7.6	-5.2	-11.1	8080*	1512	i
CCOC(=O)N1CCC(NC(=O)c2ccc(CS(=O)(=O)c3ccc(OC)cc3)o2)CC1	5.7	0	12.2	2.4	1.8	/	/	/
O=C(NCc1ccco1)c1cccc2c1C(=O)N(C1CCCCC1)C2	-4.8	16.9*	18.7	5.2	-27.0	21064*	1788	+
CCOc1ccc(C2CC(c3cccc(C)c3)n3nc(N)nc3N2)cc1 (stereo not given)	11.5	4.99*	13.1	0.8	-4.2	10456*	/	+
CC1CCN(c2nnc(N)s2)CC1	1.5	2.78*	-0.1	0.2	19.1	4832	944	i
C=CCn1c(=S)[nH]c2nc3c(cc2c1=O)CCCC3	35.4	6.02*	/	5.9	15.6	13488*	1592	i
CSc1nc2nc(-c3ccccc3)cc(C(F)(F)F)n2n1	-9.9	0.697	0.2	-0.6	6.2	/	/	/
O=C(NCc1cccnc1)c1cccc2c1C(=O)N(C1CCCCC1)C2	1.7	20.7*	12.5	25.5*	-9.7	25588*	1508	+
Cc1cc(Nc2ccc(C)c(Br)c2)n2nc(C)nc2n1	-7.9	2.82*	-3.0	-2.4	-23.4	7632	1564	i
CCSc1nnc(-c2cccc(S(=O)(=O)N(C)C)c2)n1-c1cc(OC)ccc1OC	-6.8	0.604	13.7	-0.1	0.3	/	/	/
CCCCn1nnnc1SCC(=O)Nc1ccc2c(c1)OCO2	10.9	-0.131	0.2	-5.7	-13.0	/	/	/
Nc1nc(Cl)nc2c1ncn2[C@@H]1O[C@H](CO)[C@@H](O)[C@H]1O	-16.9	23.7*	/	6.8	8.2	16252*	5660*	+
CCCc1[nH]nc2c1C1(CCOC1C)C(C#N)=C(N)O2 (stereo not given)	15.0	2	22.2	-2.2	-10.3	/	/	/
CCOc1ccc2nc(NC(NC(=O)CC)(C(=O)OC)C(F)(F)F)sc2c1 (stereo not given)	-7.4	/	/	4.2	-17.5	/	/	/
Cn1c(=O)c2c(-c3ccccc3)n(-n3cnnc3)cc2n(C)c1=O	20.9	0.111	5.9	0.9	9.8	/	/	/
Cc1nc(N2CCc3ccccc32)[nH]c(=O)c1CCC(C)C	-4.5	-0.654	26.6	-2.4	1.3	/	/	/
O=C(c1ccccc1)c1coc2ccc(O)c(CN3CCOCC3)c12	16.7	7.59*	23.9	8.5	2.2	13536*	1636	+
CCC(C)[C@@H](C(=O)Nc1ccc(OC)c(OC)c1)N1Cc2ccccc2C1=O (stereo not given in full)	12.4	/	2.1	0.2	-13.7	/	/	/
SMILES	SF1 activator	D1 allo mod	HEK293 NFkB inh	JNK3 blocker	RORa activator	D1 mod confirm	D1 ag no DA	Isoprot counter
c1ccc2c(c1)CCCN2Cc1nnnn1C1CCCC1	7.6	-0.842	1.6	-4.2	20.4	/	/	/
COC(=O)c1ccc(CSc2nc3scc(-c4cccs4)c3c(=O)[nH]2)o1	5.0	1.13	-8.5	3.1	7.0	/	/	/
CCn1cc(C(=O)O)c(=O)c2cc(F)c(N3CCNCC3)cc21	9.5	-0.325	/	-2.4	-12.3	/	/	/
O=C(NC1(C(F)(F)F)NC(=O)N(CC2CCCCC2)C1=O)c1ccco1 (stereo not given)	3.3	-0.0794	15.4	0.4	8.6	/	/	/
O=c1ccc2c(o1)/C(=C/C=C(Cl)Cl)CCC2	-18.2	1.87	5.3	-7.9	7.4	/	/	/
COc1cccc(C(=O)N(CN2CCCC2=O)c2cccc(Cl)c2)c1	3.4	/	12.9	-6.2	6.9	/	/	/
CN(C)c1nc2n(c(=O)n1)C(C#N)CS2 (stereo not given)	1.5	0.588	/	1.8	1.0	/	/	/
N#CC1=C(N)Oc2cc(O)ccc2C1c1ccncc1 (stereo not given)	2.0	/	2.4	5.8	-12.2	/	/	/
CCOC(=O)Cn1c(C)c(Br)c(=O)c2cccc(C)c21	-10.3	-0.22	12.2	6.0	19.0	/	/	/
CCOC(=O)C1=C(C)Nc2ncnn2C1/C=C/c1ccccc1 (stereo not given)	-0.7	2.83*	12.1	0.8	-6.9	11572*	1448	+
COc1ccc(OC)c(C(=O)COC(=O)C2CC3CCCC(C2)C3=O)c1 (stereo not given)	-0.8	2.21*	6.1	-0.3	0.1	9744*	1720	i
CN(C)c1ccc2c(c1)OC(N)=C(C#N)C2c1cccc(F)c1 (stereo not given)	-56.0	8.83*	43.6*	-2.5	-29.7	14124*	/	+
CCn1c2ccccc2c2cc(Nc3cc(C)nc4ncnn34)ccc21	-70.3	7.47*	46.6*	0.5	-41.2	11088*	1852	+
CCOC(=O)c1cc(C)n(S(=O)(=O)c2ccc(C)cc2)c1C	8.4	/	14.8	2.9	-1.6	/	/	/
COc1ccc(-c2nc(-c3cccs3)c(-c3cccs3)[nH]2)cc1O	3.5	2.77*	3.1	-0.9	4.4	7608	1828	i
N#Cc1c(N)oc(-c2ccccc2)c1-c1ccccc1	5.2	/	12.3	/	9.2	/	/	/
Cc1ccc(S(=O)(=O)NCCC(=O)NCc2ccc3c(c2)OCO3)cc1C	-3.4	1.29	4.4	-1.4	-3.5	/	/	/
CCOC(=O)c1cnn2c(C(F)F)cc(C3CC3)nc12	4.8	3.73*	7.2	-0.8	-11.5	14020*	1636	+
Cc1nn(-c2ccccc2)c2c1/C(=N/O)CC(C)(C)C2	-14.0	11.5*	14.9	5.5	4.7	11596*	1584	+
O=C(Nc1ccccc1)c1cnc2n(c1=O)CCS2	30.1	-0.356	-20.1	-0.6	36.6	/	/	/
